Laboratory results reported in ChEMBL document CHEMBL1131139, “Synthesis and antibacterial activity of ketolides (6-O-methyl-3-oxoerythromycin derivatives): a new class of antibacterials highly potent against macrolide-resistant and -susceptible respiratory pathogens” (1998).
≈ marks a conversion by molar mass, not a printed value.

Legend:
[1] = tested on: Haemophilus influenzae; experiment: (§1) In Vivo evaluation for its effective dose against Haemophilus influenzae (351TO19 AmpR beta (-)); format: functional
Outline: (§2)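 Male Charles River CD1 mice, 20-22 g, 10 per dose group, infected intraperitoneally with 0.5 mL diluted overnight broth culture (physiological buffer or 5% hog mucine) at 10-100 times the minimal lethal dose. Compound suspended in carboxymethylcellulose, 0.5 mL given orally immediately and 4 h postinfection. Survival followed 8-10 days; ED50 (unitary dose protecting 50% from death) by Litchfield-Wilcoxon probit method.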

[2] = tested on: Staphylococcus aureus; experiment: In vitro inhibitory activity against Staphylococcus aureus (EryRi 011GO25i); format: functional
Outline: (§3)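 Two-fold agar dilution on Mueller-Hinton agar (pH 7.4). Inoculum from overnight plate cultures suspended in Mueller-Hinton broth, adjusted to 10^9 CFU/mL, diluted 1:200 and spotted by multipoint inoculator at about 10^4 CFU/spot. Plates incubated 37 °C for 20 h. MIC taken as lowest concentration with no visible growth.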

[3] = tested on: Streptococcus pyogenes; experiment: (§4) In Vivo evaluation for its effective dose against Streptococcus pyogenes (02A1UC1); format: functional; outline: as §2
[4] = tested on: Streptococcus pneumoniae; experiment: In vitro inhibitory activity against Streptococcus pneumoniae (EryRc 030SJ1); format: functional; outline: as §3
[5] = tested on: Streptococcus pneumoniae; experiment: (§5) In Vivo evaluation for its effective dose against Streptococcus pneumoniae (030RO1 EryRi); format: functional; outline: as §2
[6] = tested on: Haemophilus influenzae; experiment: (§6) In Vivo evaluation for its effective dose against Haemophilus influenzae (351GR1); format: functional; outline: as §2
[7] = tested on: Streptococcus pneumoniae; experiment: (§7) In Vivo evaluation for its effective dose against Streptococcus pneumoniae (032UC1); format: functional; outline: as §2
[8] = tested on: Haemophilus influenzae; experiment: In vitro inhibitory activity against Haemophilus influenzae (351CB12); format: functional; outline: as §3
[9] = tested on: Streptococcus pyogenes; experiment: In vitro inhibitory activity against Streptococcus pyogenes (02A1UC1); format: functional; outline: as §3
[10] = tested on: Haemophilus influenzae; experiment: In vitro inhibitory activity against Haemophilus influenzae (351HT3); format: functional; outline: as §3
[11] = tested on: Streptococcus pneumoniae; experiment: In vitro inhibitory activity against Streptococcus pneumoniae (EryRi 030SJ5i); format: functional; outline: as §3
[12] = tested on: Staphylococcus epidermidis; experiment: In vitro inhibitory activity against Staphylococcus epidermidis (EryRi 012GO11i); format: functional; outline: as §3
[13] = tested on: Streptococcus pneumoniae; experiment: (§8) In Vivo evaluation for its effective dose against Streptococcus pneumoniae (030Cr29 EryRc); format: functional; outline: as §2
[14] = tested on: Haemophilus; experiment: In vitro inhibitory activity against Haemophilus AmpS (43); format: functional
[15] = tested on: Streptococcus sp.; experiment: In vitro inhibitory activity against Streptococci EryR (27); format: functional
[16] = tested on: Escherichia coli; experiment: In vitro inhibitory activity against Escherichia coli (250 UC5); format: functional; outline: as §3
[17] = In vitro inhibitory activity against Pneumococci EryRc (34); format: functional
[18] = tested on: Enterococcus; experiment: In vitro inhibitory activity against enterococci EryRc (13); format: functional
[19] = tested on: Streptococcus pneumoniae; experiment: (§9) In Vivo evaluation for its effective dose against Streptococcus pneumoniae (030SJ6 EryRc); format: functional; outline: as §2
[20] = tested on: Staphylococcus aureus; experiment: (§10) In Vivo evaluation for its effective dose against Staphylococcus aureus (011GO25 EryRi.; format: functional; outline: as §2
[21] = tested on: Streptococcus sp.; experiment: In vitro inhibitory activity against Streptococci EryRi (98); format: functional
[22] = tested on: Staphylococcus aureus; experiment: In vitro inhibitory activity against Staphylococcus aureus (011UC4); format: functional; outline: as §3
[23] = tested on: Staphylococcus aureus; experiment: In vitro inhibitory activity against Staphylococcus aureus (EryRc 011CB20); format: functional; outline: as §3
[24] = In vitro inhibitory activity against Pneumococci PenR (65); format: functional
[25] = tested on: Staphylococcus aureus; experiment: (§11) In Vivo evaluation for its effective dose against Staphylococcus aureus (011UC4).; format: functional; outline: as §2
[26] = tested on: Staphylococcus sp.; experiment: In vitro inhibitory activity against Staphylococci EryRi (65); format: functional
[27] = tested on: Streptococcus pneumoniae; experiment: In vitro inhibitory activity against Streptococcus pneumoniae (032UC1); format: functional; outline: as §3
[28] = tested on: Haemophilus; experiment: In vitro inhibitory activity against Haemophilus AmpR (37); format: functional
[29] = tested on: Streptococcus pneumoniae; experiment: (§12) In Vivo evaluation for its effective dose against Streptococcus pneumoniae (030MV2 EryRc); format: functional; outline: as §2
[30] = tested on: Streptococcus pneumoniae; experiment: (§13) In Vivo evaluation for its effective dose against Streptococcus pneumoniae (030SJ1 EryRc); format: functional; outline: as §2
[31] = tested on: Enterococcus; experiment: In vitro inhibitory activity against enterococci EryRi (19); format: functional
[32] = tested on: Haemophilus influenzae; experiment: (§14) In Vivo evaluation for its effective dose against Haemophilus influenzae (351RD7 AmpR beta (+)); format: functional; outline: as §2
[33] = tested on: Streptococcus sp; experiment: In vitro inhibitory activity against Streptococci EryRi (98)
[34] = tested on: Mus musculus; experiment: as §1; format: functional; outline: as §2
[35] = tested on: Mus musculus; experiment: as §4; format: functional; outline: as §2
[36] = tested on: Mus musculus; experiment: as §5; format: functional; outline: as §2
[37] = tested on: Mus musculus; experiment: as §6; format: functional; outline: as §2
[38] = tested on: Streptococcus sp; experiment: In vitro inhibitory activity against Streptococci EryR (27)
[39] = tested on: Mus musculus; experiment: as §7; format: functional; outline: as §2
[40] = tested on: Mus musculus; experiment: as §8; format: functional; outline: as §2
[41] = tested on: Streptococcus sp; experiment: In vitro inhibitory activity against Streptococci EryRi (98); remark: listed apart in the source
[42] = tested on: Mus musculus; experiment: as §9; format: functional; outline: as §2
[43] = tested on: Staphylococcus sp.; experiment: In vitro inhibitory activity against Staphylococci EryRc (13); format: functional
[44] = tested on: Mus musculus; experiment: as §10; format: functional; outline: as §2
[45] = tested on: Streptococcus sp; experiment: In vitro inhibitory activity against Streptococci EryR (27); remark: listed apart in the source
[46] = tested on: Mus musculus; experiment: as §11; format: functional; outline: as §2
[47] = tested on: Mus musculus; experiment: as §12; format: functional; outline: as §2
[48] = tested on: Mus musculus; experiment: as §13; format: functional; outline: as §2
[49] = tested on: Mus musculus; experiment: as §14; format: functional; outline: as §2

## CC[C@H]1OC(=O)[C@H](C)[C@@H](O[C@H]2C[C@@](C)(OC)[C@@H](O)[C@H](C)O2)[C@H](C)[C@@H](O[C@@H]2O[C@H](C)C[C@H](N(C)C)[C@H]2O)[C@](C)(O)C[C@@H](C)CN(C)[C@H](C)[C@@H](O)[C@]1(C)O [AZITHROMYCIN]
[1]
  ED50: 368 mg/kg
[2]
  MIC: 40 mg/L (≈ 53.4 µM)
[3]
  ED50: 16 mg/kg
[4]
  MIC: 40 mg/L (≈ 53.4 µM)
[5]
  ED50: > 100 mg/kg
[6]
  ED50: 109 mg/kg
[7]
  ED50: > 50 mg/kg
[8]
  MIC: 1.2 mg/L (≈ 1.6 µM)
[9]
  MIC: 0.6 mg/L (≈ 0.801 µM)
[10]
  MIC: 1.2 mg/L (≈ 1.6 µM)
[11]
  MIC: 40 mg/L (≈ 53.4 µM)
[12]
  MIC: 40 mg/L (≈ 53.4 µM)
[13]
  ED50: > 100 mg/kg
[14]
  MIC50: 0.15 mg/L (≈ 0.2 µM)
  MIC90: 1.2 mg/L (≈ 1.6 µM)
[15]
  MIC50: 10 mg/L (≈ 13.4 µM)
  MIC90: 40 mg/L (≈ 53.4 µM)
[16]
  MIC: 20 mg/L (≈ 26.7 µM)
[17]
  MIC50: 40 mg/L (≈ 53.4 µM)
  MIC90: 40 mg/L (≈ 53.4 µM)
[18]
  MIC50: 10 mg/L (≈ 13.4 µM)
  MIC90: 40 mg/L (≈ 53.4 µM)
[19]
  ED50: > 100 mg/kg
[20]
  ED50: > 100 mg/kg
[21]
  MIC50: 40 mg/L (≈ 53.4 µM)
  MIC90: 40 mg/L (≈ 53.4 µM)
[22]
  MIC: 0.3 mg/L (≈ 0.401 µM)
[23]
  MIC: 40 mg/L (≈ 53.4 µM)
[24]
  MIC50: 2.5 mg/L (≈ 3.34 µM)
  MIC90: 40 mg/L (≈ 53.4 µM)
[25]
  ED50: 60 mg/kg
[26]
  MIC50: 40 mg/L (≈ 53.4 µM)
  MIC90: 40 mg/L (≈ 53.4 µM)
[27]
  MIC: 0.15 mg/L (≈ 0.2 µM)
[28]
  MIC50: 0.3 mg/L (≈ 0.401 µM)
  MIC90: 1.2 mg/L (≈ 1.6 µM)
[29]
  ED50: > 100 mg/kg
[30]
  ED50: > 100 mg/kg
[31]
  MIC50: 40 mg/L (≈ 53.4 µM)
  MIC90: 40 mg/L (≈ 53.4 µM)
[32]
  ED50: 117 mg/kg

## CC[C@H]1OC(=O)[C@H](C)[C@@H](O[C@H]2C[C@@](C)(OC)[C@@H](O)[C@H](C)O2)[C@H](C)[C@@H](O[C@@H]2O[C@H](C)C[C@H](N(C)C)[C@H]2O)[C@](C)(OC)C[C@@H](C)C(=O)[C@H](C)[C@@H](O)[C@]1(C)O [CLARITHROMYCIN]
[33]
  MIC50: 40 mg/L (≈ 53.5 µM)
[34]
  ED50: 600 mg/kg
[2]
  MIC: 40 mg/L (≈ 53.5 µM)
[35]
  ED50: 16 mg/kg
[4]
  MIC: 40 mg/L (≈ 53.5 µM)
[36]
  ED50: > 100 mg/kg
[37]
  ED50: 346 mg/kg
[38]
  MIC50: 1.2 mg/L (≈ 1.6 µM)
[39]
  ED50: > 50 mg/kg
[8]
  MIC: 2.5 mg/L (≈ 3.34 µM)
[9]
  MIC: 0.08 mg/L (≈ 0.107 µM)
[10]
  MIC: 2.5 mg/L (≈ 3.34 µM)
[11]
  MIC: 40 mg/L (≈ 53.5 µM)
[12]
  MIC: 40 mg/L (≈ 53.5 µM)
[40]
  ED50: > 100 mg/kg
[14]
  MIC50: 1.2 mg/L (≈ 1.6 µM)
  MIC90: 5 mg/L (≈ 6.68 µM)
[41]
  MIC90: 40 mg/L (≈ 53.5 µM)
[16]
  MIC: 40 mg/L (≈ 53.5 µM)
[17]
  MIC50: 40 mg/L (≈ 53.5 µM)
  MIC90: 40 mg/L (≈ 53.5 µM)
[42]
  ED50: > 100 mg/kg
[43]
  MIC50: 40 mg/L (≈ 53.5 µM)
  MIC90: 40 mg/L (≈ 53.5 µM)
[44]
  ED50: > 100 mg/kg
[45]
  MIC90: 40 mg/L (≈ 53.5 µM)
[22]
  MIC: 0.3 mg/L (≈ 0.401 µM)
[23]
  MIC: 40 mg/L (≈ 53.5 µM)
[24]
  MIC50: 0.3 mg/L (≈ 0.401 µM)
  MIC90: 40 mg/L (≈ 53.5 µM)
[46]
  ED50: 12.6 mg/kg
[26]
  MIC50: 40 mg/L (≈ 53.5 µM)
  MIC90: 40 mg/L (≈ 53.5 µM)
[27]
  MIC: 0.04 mg/L (≈ 0.0535 µM)
[28]
  MIC50: 2.5 mg/L (≈ 3.34 µM)
  MIC90: 10 mg/L (≈ 13.4 µM)
[47]
  ED50: > 100 mg/kg
[48]
  ED50: > 100 mg/kg
[31]
  MIC50: 1.2 mg/L (≈ 1.6 µM)
  MIC90: 10 mg/L (≈ 13.4 µM)
[49]
  ED50: 109 mg/kg
